Assay outcomes as filed in PubChem.
M4 ag: human M4 muscarinic receptor agonists, primary screen, CHO-K1 cells, Fluo-8 calcium fluorescence; Muscarinic acetylcholine receptor M4 (Homo sapiens), P08173; CHO-K1 hM4/Gqi5; vehicle 0%, full acetylcholine response 100%; activation, % at 3 µM; 360,000 tested, 0.14% active; AID 624127, 2012;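 active = activation above the run mean over all test wells plus 3 SD, cut at about 32% in these data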;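 note: peak over basal fluorescence ratio per well then scaled between controls; 0% = DMSO wells and 100% = acetylcholine at EC100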
M4 PAM: human M4 muscarinic receptor positive allosteric modulators, primary screen, CHO-K1 cells, Fluo-8 calcium fluorescence; Muscarinic acetylcholine receptor M4 (Homo sapiens), P08173; CHO-K1 hM4/Gqi5, ACh EC20; 0% = ACh EC20, 100% = maximal ACh; activation, % at 3 µM; 360,000 tested, 0.4% active; AID 624126, 2012;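 active = activation above its plate's cutoff, the mean activation of sample wells plus 3 SD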
CHRM5 antagonist: human M5 muscarinic receptor antagonists, primary screen, CHO cells, Fluo-8 calcium fluorescence | Muscarinic acetylcholine receptor M5 (Homo sapiens), P08912 | CHO-hM5 cells, ACh EC80 | inhibition, % at 3 µM | 360,000 tested, 0.59% active | AID 624040, 2012;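 active = inhibition above a per-plate cutoff, the mean of that plate's test compounds plus 3 SD, cut at about 27% in these data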;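 note: 0% = acetylcholine EC80 with DMSO and 100% = DMSO without agonist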
Target sequence (P08912 whole entry, looked up): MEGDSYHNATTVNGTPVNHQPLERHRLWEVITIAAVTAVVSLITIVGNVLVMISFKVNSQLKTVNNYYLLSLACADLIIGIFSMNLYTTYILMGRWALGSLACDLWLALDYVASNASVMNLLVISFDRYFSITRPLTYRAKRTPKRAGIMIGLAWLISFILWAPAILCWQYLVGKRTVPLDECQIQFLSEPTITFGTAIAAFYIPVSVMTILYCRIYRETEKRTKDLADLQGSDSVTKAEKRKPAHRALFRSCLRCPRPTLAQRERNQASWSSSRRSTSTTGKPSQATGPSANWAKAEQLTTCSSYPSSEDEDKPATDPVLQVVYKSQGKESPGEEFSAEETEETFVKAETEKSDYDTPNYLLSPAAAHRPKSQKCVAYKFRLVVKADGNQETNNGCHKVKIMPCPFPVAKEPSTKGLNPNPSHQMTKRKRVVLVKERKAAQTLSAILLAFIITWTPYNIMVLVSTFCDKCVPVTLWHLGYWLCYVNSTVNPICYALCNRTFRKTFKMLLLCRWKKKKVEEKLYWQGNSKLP
M5 PAM: human M5 muscarinic receptor positive allosteric modulators, primary screen, CHO-K1 cells, Fluo-8 calcium fluorescence; Muscarinic acetylcholine receptor M5 (Homo sapiens), P08912; CHO-K1 hM5, ACh EC20 PAM; 0% = ACh EC20, 100% = ACh EC100; activation, % at 3 µM; 360,000 tested, 0.3% active; AID 624038, 2012;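 active = activation above the run cutoff, the mean activation of all test compounds plus 3 SD, cut at about 18% in these data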
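System – CHO-K1 hM5 cells · Compound – 3 µM, single dose · Incubation – compound preincubation 140 s before EC20 acetylcholine addition · Technique – Fluo-8 calcium fluorescence · Measure – Max/basal fluorescence ratio as % of EC20–EC100 ACh window · Benchmarks – low control EC20 acetylcholine (0%), high control EC100 acetylcholine (100%) · Replication – singlicate, one well per test compound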
CHRM5 agonist: human M5 muscarinic receptor agonists, primary screen, CHO-K1 cells, Fluo-8 calcium fluorescence. Muscarinic acetylcholine receptor M5 (Homo sapiens), P08912. CHO-K1 hM5 cells; 0% DMSO wells, 100% maximal acetylcholine response. activation, % at 3 µM. 360,000 tested, 0.19% active;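 active = activation above the run's mean over test compounds plus 3 SD, cut at about 23% in these data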;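 note: signal is peak over basal fluorescence ratio across the kinetic read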
CHRM4 antagonist: human M4 muscarinic receptor antagonists, primary screen, CHO cells, Fluo-8 calcium fluorescence; 360,000 tested, 0.73% active; CHO-hM4 cells, ACh EC80; Muscarinic acetylcholine receptor M4 (Homo sapiens), P08173; inhibition, % at 3 µM;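 active = inhibition above its plate's cutoff, the mean inhibition of sample wells plus 3 SD, cut at about 27% in these data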;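 note: 0% = acetylcholine EC80 with DMSO and 100% = DMSO without agonist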
Numbers without * were called inactive. The list is not random: actives were taken first. Their share in the collection is about 1.8%.

SMILES	M4 ag	M4 PAM	CHRM5 antagonist	M5 PAM	CHRM5 agonist	CHRM4 antagonist
O=C(NC1CC1)c1ccccc1	1	3	2	-1	0	-15
Cc1occc1C(=O)NC(C)CCc1ccccc1 (stereo not drawn)	0	-1	-1	3	-1	4
Cc1scc(C(=O)NCc2ccco2)c1-c1ccccc1	0	42*	-7	4	-3	-6
CSCCC(C(=O)Nc1c(C)cccc1C)N1CCN(c2ccc(C(F)(F)F)cn2)CC1 (stereo not drawn)	0	0	8	0	2	-4
O=C(Nc1nnc(-c2cccs2)o1)c1cccc(C(F)(F)F)c1	65*	-3	4	-16	15	-4
CCCCN(C(=O)c1ccc(C)o1)c1c(N)n(CC(C)C)c(=O)[nH]c1=O	0	-2	13	-8	-2	-2
O=[N+]([O-])c1ccc(N=Nc2c(Cl)cc(O)cc2Cl)cc1	16	-11	30*	-21	12	11
Nc1nonc1NN=C1CCCCC1	1	9	-16	21*	3	-11
COc1ccc(S(=O)(=O)Nc2ccc(F)c(F)c2)cc1C(=O)N1CCOCC1	0	-6	3	5	-2	5
COc1ccc(-c2cn3cccnc3n2)cc1F	0	1	-5	18*	0	8
COc1ccccc1C(CNC(=O)c1cccc(NS(=O)(=O)c2ccc(C)c(F)c2)c1)N(C)C (stereo not drawn)	0	-7	66*	-35	-8	3
O=C(NCc1cccnc1)c1cccc2c1C(=O)N(Cc1cccnc1)C2	1	7	-4	19*	-6	0
O=C(CS(=O)(=O)c1ccccc1)Nc1ccccn1	1	1	-7	-4	-1	-12
Cc1cc(=O)n2nc(N3CCCC(C(=O)N4CCc5ccccc54)C3)sc2n1 (stereo not drawn)	-1	-18	6	-14	-8	32*
Cc1c(C(=O)Nc2ccc(C(F)(F)F)cc2)sc2ncn(CC(=O)N3CCN(c4ccccn4)CC3)c(=O)c12	2	0	19	-9	-7	-2
OC(c1ccccc1)(c1ccccc1)C1CCN(CCCOc2ccc3c(c2)CCCC3)CC1	15	-12	26	-24	-3	32*
Oc1ccc(C23CCCC2C2(CCCC2)c2ccc(O)cc2O3)c(O)c1 (stereo not drawn)	59*	-14	6	-22	18	23
Cc1ccc(NC(=O)CCNS(=O)(=O)c2ccc3c(c2)CCC(=O)N3)cc1C	0	-2	-4	1	-2	-4
CC(Sc1nnc(-c2cccs2)n1-c1ccccc1)C(=O)NCc1ccco1 (stereo not drawn)	2	-1	-1	-3	-4	-4
Cc1cccc(C)c1-n1nnnc1C(c1ccnc2ccccc12)N(C)Cc1ccc(Cl)c(Cl)c1 (stereo not drawn)	2	18	12	-2	2	-17
O=C(O)C(Cc1ccccc1N(CCO)CCO)N1C(=O)c2ccccc2C1=O (stereo not drawn)	0	6	-1	7	3	-1
CCOc1ccc(-c2cc(C(=O)N3CCN(c4ccccn4)CC3)c3ccccc3n2)cc1	7	-4	-1	1	1	9
CCCCNC(=O)C1(C)CCN1C(=O)c1cncc(Br)c1 (stereo not drawn)	0	3	2	-1	0	-2
COc1ccc(CCNC(=O)CSc2nnnn2-c2ccccc2)cc1	2	-4	33*	43*	-3	-8
c1ccc2cc(N3CCCCC3)ccc2c1	1	11	-2	8	1	-6
